Results from ChEMBL document CHEMBL2177071, “The effect of Pro(2) modifications on the structural and pharmacological properties of endomorphin-2” (J Med Chem, 2012).

Legend:
[1] = target: Delta-type opioid receptor (Rattus norvegicus) (UniProt P33533); assay: (§1) Displacement of [3H][Ile5,6]deltorphin 2 from delta opioid receptor in Wistar rat brain membranes; assay type: cell membranes; conditions: Membrane
Procedure, shortened: (§2)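 Competitive displacement in crude rat brain membrane preparation, with the test peptide at a range of concentrations. Ki is calculated from EC50 by Cheng–Prusoff, Ki = EC50/(1+[ligand]/Kd), using Kd values from the literature. Means ± SEM, n ≥ 3.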

[2] = Half life in Wistar rat brain homogenate; assay type: ADME, tissue-based
Procedure, shortened: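 Peptide incubated in crude rat brain membrane homogenate with a protein content of 4.7 mg/mL, and its disappearance followed over time. Half-life is calculated from pseudo-first-order kinetics. Means of at least three individual experiments ± SEM.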

[3] = target: Delta-type opioid receptor (Rattus norvegicus, UniProt P33533); assay: as §1; assay type: cell membranes, Membrane; procedure, shortened: as §2
Mu-type opioid receptor [4] = target: T1, Mu-type opioid receptor (Rattus norvegicus, UniProt P33535); assay type: cell membranes, Wistar, Membrane
Mu-type opioid receptor [5] = target: T1, Mu-type opioid receptor; assay: Agonist activity at mu opioid receptor in Wistar rat brain membranes after 60 mins by [35S]GTPgammaS binding assay; assay type: functional, cell membranes, Membrane

Sequence of Delta-type opioid receptor (Rattus norvegicus) (P33533 whole entry): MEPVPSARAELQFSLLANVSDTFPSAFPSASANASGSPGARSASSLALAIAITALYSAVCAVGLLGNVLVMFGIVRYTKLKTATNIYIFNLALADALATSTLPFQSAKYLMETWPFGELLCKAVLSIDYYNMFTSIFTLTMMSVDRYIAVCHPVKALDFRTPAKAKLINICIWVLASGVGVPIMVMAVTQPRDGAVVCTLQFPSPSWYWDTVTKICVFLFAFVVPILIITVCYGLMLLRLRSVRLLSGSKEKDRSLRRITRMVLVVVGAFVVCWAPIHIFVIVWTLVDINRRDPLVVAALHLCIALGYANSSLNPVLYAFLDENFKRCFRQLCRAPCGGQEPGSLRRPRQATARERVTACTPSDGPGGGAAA
Sequence of Delta-type opioid receptor (P33533 whole entry): as above
T1 sequence (P33535 whole entry): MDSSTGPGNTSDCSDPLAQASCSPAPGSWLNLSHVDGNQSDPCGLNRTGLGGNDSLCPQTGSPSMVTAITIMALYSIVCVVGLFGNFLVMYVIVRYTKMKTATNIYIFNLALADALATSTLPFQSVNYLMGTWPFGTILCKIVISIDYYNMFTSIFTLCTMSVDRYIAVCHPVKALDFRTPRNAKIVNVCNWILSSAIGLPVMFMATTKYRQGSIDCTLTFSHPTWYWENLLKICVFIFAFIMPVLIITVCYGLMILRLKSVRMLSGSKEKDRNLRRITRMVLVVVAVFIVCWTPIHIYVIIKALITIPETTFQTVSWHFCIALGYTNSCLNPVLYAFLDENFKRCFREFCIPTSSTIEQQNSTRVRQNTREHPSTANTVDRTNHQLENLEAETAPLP

Compound | Activity [1] | half-life [2] [min] | Ki [3] [nM] | Ki (Mu-type opioid receptor [4]) [nM] | EC50 (Mu-type opioid receptor [5]) [nM]
NC(=O)[C@H](Cc1ccccc1)NC(=O)[C@H](Cc1ccccc1)NC(=O)[C@@H]1CCCN1C(=O)[C@@H](N)Cc1ccc(O)cc1 [ENDOMORPHIN 2] | Dose-dependent effect | 5.8 | – | – | –
NC(=O)[C@H](Cc1ccccc1)NC(=O)[C@H](Cc1ccccc1)NC(=O)[C@H]1CC=C[C@H]1NC(=O)[C@@H](N)Cc1ccc(O)cc1 | Dose-dependent effect | > 1200 | 9930 | – | –
NC(=O)[C@H](Cc1ccccc1)NC(=O)[C@H](Cc1ccccc1)NC(=O)[C@H]1CC=CC[C@H]1NC(=O)[C@@H](N)Cc1ccc(O)cc1 | Dose-dependent effect | > 1200 | 1030 | – | –
NC(=O)[C@H](Cc1ccccc1)NC(=O)[C@H](Cc1ccccc1)NC(=O)C[C@@H]1CCCN1C(=O)[C@@H](N)Cc1ccc(O)cc1 | Dose-dependent effect | 34 | > 10000 | 27 | 845
NC(=O)[C@H](Cc1ccccc1)NC(=O)[C@H](Cc1ccccc1)NC(=O)[C@@H]1C[C@@H](O)CN1C(=O)[C@@H](N)Cc1ccc(O)cc1 | Dose-dependent effect | 17 | > 10000 | 44 | 66
NC(=O)[C@H](Cc1ccccc1)NC(=O)[C@H](Cc1ccccc1)NC(=O)[C@@H]1CC=C[C@@H]1NC(=O)[C@@H](N)Cc1ccc(O)cc1 | Dose-dependent effect | – | > 10000 | – | –
NC(=O)[C@H](Cc1ccccc1)NC(=O)[C@H](Cc1ccccc1)NC(=O)[C@@H]1CC=CC[C@@H]1NC(=O)[C@@H](N)Cc1ccc(O)cc1 | Dose-dependent effect | – | > 10000 | – | –
